From ChEMBL document CHEMBL4725242, “Discovery of GS-9688 (Selgantolimod) as a Potent and Selective Oral Toll-Like Receptor 8 Agonist for the Treatment of Chronic Hepatitis B” (J Med Chem, 2020)

Experiments:
[1] = Apparent permeability across basolateral to apical side in human Caco2 cells measured after 1 to 2 hrs by LC-MS/MS analysis; settings: Caco-2
[2] = Drug metabolism in human hepatocytes assessed as core oxidation; format: ADME, cell-based, Hepatocyte
[3] = Drug metabolism in human hepatocytes assessed as hydroxyl oxidation to the acid; format: ADME, cell-based, Hepatocyte
[4] = Clearance in Sprague-Dawley rat at 1 mg/kg, iv administered as 30 mins infusion by HPLC-MS analysis; format: ADME, organism-based; settings: in vivo
How it was run: (§1)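 30-min intravenous infusion: Sprague Dawley rats 1 mg/kg, beagle dogs 0.25 mg/kg, cynomolgus monkeys 0.1 mg/kg; n = 3 per species, reported as mean ± SD.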

[5] = AUC (infinity) in Sprague-Dawley rat at 5 mg/kg, po administered via gavage by HPLC-MS analysis; format: ADME, organism-based; set-up: time infinity, route oral, dose 5 mg/kg; settings: in vivo
How it was run: (§2)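 Oral dosing in 2% ethanol/40% PEG 300/58% 0.01N HCl: Sprague Dawley rats 5 mg/kg, beagle dogs 0.5 mg/kg, cynomolgus monkeys 3 mg/kg.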

[6] = Oral bioavailability in Sprague-Dawley rat at 5 mg/kg administered via gavage by HPLC-MS analysis; format: ADME, organism-based; settings: in vivo; how it was run: as §2
[7] = Volume of distribution at steady state in Beagle dog at 0.25 mg/kg, iv administered as 30 mins infusion by HPLC-MS analysis; format: ADME, organism-based, Canis lupus familiaris; settings: in vivo, read-out: Vdss; how it was run: as §1
[8] = Drug absorption in cynomolgus monkey at 3 mg/kg, po administered via gavage by HPLC-MS analysis; format: ADME, organism-based, Macaca fascicularis; settings: in vivo, read-out: Drug absorption; how it was run: as §2
[9] = Drug excretion in bile duct-cannulated Sprague-Dawley rat urine; format: ADME; settings: in vivo
[10] = target: T1, Toll-like receptor 8 (Homo sapiens) (UniProt Q9NR97); test: Agonist activity at human TLR8 expressed in HEK293 cells assessed as increase in NF-kappaB activation incubated for 24 hrs by quanti-blue SEAP reporter gene assay; format: cell-based; settings: filed as agonist
T1 sequence (whole entry): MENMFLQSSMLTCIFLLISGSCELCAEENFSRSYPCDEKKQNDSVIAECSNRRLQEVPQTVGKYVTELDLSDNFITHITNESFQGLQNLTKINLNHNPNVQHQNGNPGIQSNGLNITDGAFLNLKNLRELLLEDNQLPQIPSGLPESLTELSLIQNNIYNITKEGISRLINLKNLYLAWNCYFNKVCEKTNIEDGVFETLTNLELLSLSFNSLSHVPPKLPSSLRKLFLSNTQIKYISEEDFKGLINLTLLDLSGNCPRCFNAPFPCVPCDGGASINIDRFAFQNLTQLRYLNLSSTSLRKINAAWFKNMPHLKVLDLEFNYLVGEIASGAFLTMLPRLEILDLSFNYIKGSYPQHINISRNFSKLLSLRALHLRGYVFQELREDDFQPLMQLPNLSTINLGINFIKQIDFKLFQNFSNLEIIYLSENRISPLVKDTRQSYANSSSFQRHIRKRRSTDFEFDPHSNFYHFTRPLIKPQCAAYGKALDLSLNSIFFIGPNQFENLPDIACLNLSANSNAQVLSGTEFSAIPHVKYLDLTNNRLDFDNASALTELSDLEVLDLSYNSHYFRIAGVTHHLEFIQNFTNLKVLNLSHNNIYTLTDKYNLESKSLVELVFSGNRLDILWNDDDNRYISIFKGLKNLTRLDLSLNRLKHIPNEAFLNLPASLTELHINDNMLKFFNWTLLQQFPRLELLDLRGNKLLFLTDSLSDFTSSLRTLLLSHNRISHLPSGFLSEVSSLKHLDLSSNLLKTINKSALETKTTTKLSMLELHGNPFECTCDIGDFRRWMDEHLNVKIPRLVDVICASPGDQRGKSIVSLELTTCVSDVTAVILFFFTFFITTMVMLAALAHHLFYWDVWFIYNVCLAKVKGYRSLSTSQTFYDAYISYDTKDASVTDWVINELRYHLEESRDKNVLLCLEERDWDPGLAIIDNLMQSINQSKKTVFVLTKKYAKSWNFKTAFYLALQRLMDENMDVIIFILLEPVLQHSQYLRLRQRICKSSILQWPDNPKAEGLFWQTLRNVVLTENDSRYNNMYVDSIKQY
How it was run: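 HEK293 cells stably expressing human TLR8 reporter. Value taken as the minimum effective concentration (MEC), defined as the concentration giving a 3-fold increase in reporter signal above background.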

[11] = Immunomodulatory activity in human primary hepatocytes infected with HBV assessed as stimulation of CD8+T cell response to virus by measuring decrease in HBeAg production treated with media from PBMC stimulated with 10 nM compound for 10 days relative to control; format: functional; set-up: scale not given: the % may be the effect or the level left; settings: time 10 day
[12] = Immunomodulatory activity in human primary hepatocytes infected with HBV assessed as stimulation of CD8+T cell response to virus by measuring decrease in HBsAg production treated with media from PBMC stimulated with 10 nM compound for 10 days relative to control; format: functional; set-up: scale not given: the % may be the effect or the level left; settings: time 10 day
Toll-like receptor 8 = target: T2, Toll-like receptor 8 (Homo sapiens, UniProt Q9NR97); test: Agonist activity at TLR8 in human cryopreserved PBMC assessed as induction of IL-12p40 production measured after 24 hrs
T2 sequence (Q9NR97 whole entry): T1 sequence (whole entry)

Papp B→A [1]: 11 ×10⁻⁶ cm/s | Drug metabolism [2]: Metabolite_Notdetected | Drug metabolism [3]: Metabolite_Detected | clearance [4]: 30 mL/min/kg | AUC(0-inf) [5]: 0.827 µM·h | bioavailability [6]: 8.8% | Vd [7]: 1.01 L/kg | Fa [8]: 100% | Drug excretion [9]: Active | MEC [10]: 49 nM | EC50 (Toll-like receptor 8): 0.22 µM
SMILES: CCCC[C@](C)(CO)Nc1nc(N)nc2cc(F)cnc12 [SELGANTOLIMOD]
Activity [11]: >50% | Activity [12]: >50%
